A selection: hits, their analogues and other compounds. The true share with any hit is near 1.8%.
TNAP inh hi DEA = human TNAP enzyme inhibitors, primary screen, biochemical, luminescent, high phosphate acceptor level, uHTS. AID 1135, 2008. Alkaline phosphatase, tissue-nonspecific isozyme (Homo sapiens), P05186. inhibition, % at 20 µM. 200,000 compounds, 0.03% hits. purified TNAP, CDP-star luminescence, 1 M DEA;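 active = over 50% inhibition of tissue-nonspecific alkaline phosphatase at 20 µM in the single-dose screen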;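 note: plate controls were DMSO wells for no effect and EDTA-quenched wells as full inhibition for full effect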
Insulin prom up = insulin promoter activators in MIN6 cells, imaging, high-content screening, mouse beta cells. 190,000 compounds, 0.3% hits. z-score at 5 µM. AID 1625, 2009. MIN6 insulin promoter-GFP reporter; stronger effect = higher value;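 active = z-score above 3 at 5 µM with at least 500 cells counted in the well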
TNAP act hiacc = TNAP activators at high phosphate acceptor level, primary screen, biochemical, luminescence, uHTS; Alkaline phosphatase, tissue-nonspecific isozyme (Homo sapiens), P05186; 200,000 tested, under 10 active; purified TNAP, CDP-star luminescence, 1 M DEA, 30 min; stronger effect = higher value; 0 = EDTA background, 1 = DMSO-only activity; activation factor at 20 µM;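 active = activation factor at least 2 at 20 µM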
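Test system – human TNAP · Doses – 20 µM single point · Incubation – 30 min, room temperature · Signal – luminescent substrate turnover signal · Read-out basis – activation factor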
p47phox inh = p47phox/p22phox peptide binding inhibitors, primary screen, biochemical, uHTS, NADPH oxidase regulatory subunit; Neutrophil cytosol factor 1 (Homo sapiens), P14598; fluorescence polarization, 2 h; inhibition, % at 24.7 µM; 220,000 compounds, 0.53% hits;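 active = inhibition above about 30%, limit read from the data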;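 note: 0% = p47phox with labelled peptide and 100% = labelled peptide alone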
Target sequence (P14598 whole entry, looked up): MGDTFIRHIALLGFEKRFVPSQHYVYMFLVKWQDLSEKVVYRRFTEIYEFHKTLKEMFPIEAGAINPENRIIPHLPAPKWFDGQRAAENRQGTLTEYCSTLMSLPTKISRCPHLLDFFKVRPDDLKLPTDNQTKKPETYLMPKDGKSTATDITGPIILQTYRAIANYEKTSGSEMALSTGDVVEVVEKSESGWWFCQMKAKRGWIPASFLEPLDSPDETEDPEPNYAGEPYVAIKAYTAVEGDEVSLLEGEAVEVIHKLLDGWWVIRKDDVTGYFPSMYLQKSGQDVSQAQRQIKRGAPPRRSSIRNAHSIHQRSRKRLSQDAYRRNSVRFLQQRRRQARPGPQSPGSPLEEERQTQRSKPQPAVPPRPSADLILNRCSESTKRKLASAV
TNAP inh no acc = human TNAP enzyme inhibitors, primary screen, biochemical, luminescent, no phosphate acceptor, uHTS; purified TNAP, CDP-star luminescence, 30 min; inhibition, % at 20 µM; 200,000 compounds, 0.26% hits; AID 1012, 2008;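 active = tissue-nonspecific alkaline phosphatase inhibition above about 50% at 20 µM in the single-dose screen, limit read from the data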;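 note: 0% = DMSO negative control and 100% = EDTA positive control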
Autophagy mod = autophagy modulators in MEF cells, primary screen, imaging, high-content, MEF GFP-LC3. MEF GFP-LC3 puncta imaging; test concentration mostly 10 µM. calls only at 10 µM (by protocol). 190,000 compounds, 0.98% hits;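 active = percentage of spot-positive cells more than 3 SD above its plate mean, without a fluorescence outlier flag or 80% toxicity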;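 note: spot-positive cell cutoff set from DMSO-treated cells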
An asterisk follows results filed as active.

How did N#Cc1cccc(NC(=O)CSc2ccc3c4c(cccc24)C(=O)c2ccccc2-3)c1 do in these assays?
TNAP inh hi DEA: 8; TNAP act hiacc: 0.9; p47phox inh: 40*; TNAP inh no acc: -10; Autophagy mod: active

How did CCc1cc[n+](-c2nc3ccccc3nc2[N-]S(=O)(=O)c2ccc(Br)s2)cc1 do in these assays?
TNAP inh hi DEA: 0; Insulin prom up: 0.92; TNAP act hiacc: 1; p47phox inh: -18; TNAP inh no acc: -4; Autophagy mod: active

What do the screens show for `CCOC(=O)c1ccc(NC(=O)CSc2nnc(-c3cccs3)n2C)cc1`?
TNAP inh hi DEA: -2; Insulin prom up: 1.1; TNAP act hiacc: 1; p47phox inh: -9; TNAP inh no acc: -7; Autophagy mod: inactive

What do the screens show for `CCOC(=O)c1n[nH]c2ccccc12`?
TNAP inh hi DEA: -2; Insulin prom up: -0.03; TNAP act hiacc: 1; p47phox inh: -1; TNAP inh no acc: 58*; Autophagy mod: inactive

Results for C[C@]12CC[C@@H]3c4ccc(OC(=O)c5ccccc5)cc4CC[C@H]3[C@@H]1CC[C@@H]2O ?
TNAP inh hi DEA: -8; TNAP act hiacc: 1.1; p47phox inh: 3; TNAP inh no acc: -8; Autophagy mod: active

What do the screens show for `CCCc1cc(=O)n2[nH]c(CCc3ccccc3)nc2n1`?
TNAP inh hi DEA: -5; Insulin prom up: 0.88; TNAP act hiacc: 1; p47phox inh: -4; TNAP inh no acc: 4; Autophagy mod: inactive

Results for Cc1ccc(S(=O)(=O)N2CCC(NC(=O)c3cccc(C)c3)CC2)cc1 ?
TNAP inh hi DEA: -6; Insulin prom up: -0.18; TNAP act hiacc: 1.1; p47phox inh: 0; TNAP inh no acc: -14; Autophagy mod: inactive

Results for CC(C)(C)NC(=O)COC(=O)/C=C/c1ccccc1[N+](=O)[O-] ?
TNAP inh hi DEA: -7; Insulin prom up: -0.72; TNAP act hiacc: 1.1; p47phox inh: -8; TNAP inh no acc: -13; Autophagy mod: inactive

How did O=C(Oc1ccc(C(=S)N2CCOCC2)cc1)c1ccc(Br)cc1 do in these assays?
TNAP inh hi DEA: 2; Insulin prom up: -0.21; TNAP act hiacc: 1; p47phox inh: -6; TNAP inh no acc: -3; Autophagy mod: inactive

Results for CCOc1ccc(NC(=O)/C=C/c2ccccc2)c([N+](=O)[O-])c1 ?
TNAP inh hi DEA: 1; Insulin prom up: -0.35; TNAP act hiacc: 1; p47phox inh: -9; TNAP inh no acc: -3; Autophagy mod: inactive

Results for Cc1c(C(=O)OC(C)C)[nH]c2c1C(=O)CCC2 ?
TNAP inh hi DEA: 1; Insulin prom up: -0.19; TNAP act hiacc: 1; p47phox inh: active; TNAP inh no acc: -10; Autophagy mod: inactive

How did COc1cc(C2Nc3cccc4cccc(c34)N2)cc(OC)c1O do in these assays?
TNAP inh hi DEA: 31; TNAP act hiacc: 0.7; p47phox inh: -19; TNAP inh no acc: 6; Autophagy mod: active

How did O=C1NC(=Nc2ccc(F)cc2)CS1 do in these assays?
TNAP inh hi DEA: -2; Insulin prom up: -0.58; TNAP act hiacc: 1; p47phox inh: -6; TNAP inh no acc: -14; Autophagy mod: active

How did N=C(N)SCc1cn(-c2ccccc2)nc1-c1ccc(Br)cc1 do in these assays?
TNAP inh hi DEA: 5; Insulin prom up: -0.06; TNAP act hiacc: 0.9; p47phox inh: 54*; TNAP inh no acc: 24; Autophagy mod: inactive

Results for Cc1cc(NC(=O)COc2cccc(Oc3ccccc3)c2)no1 ?
TNAP inh hi DEA: 6; Insulin prom up: 0.34; TNAP act hiacc: 0.9; p47phox inh: -3; TNAP inh no acc: -6; Autophagy mod: active

Results for OC(COc1ccccc1)Cn1c2ccccc2c2ccccc21 (stereo unspecified) ?
TNAP inh hi DEA: -2; TNAP act hiacc: 1; p47phox inh: 9; TNAP inh no acc: -12; Autophagy mod: inactive

Results for O=C(NCc1nc2ccccc2[nH]1)C1CCCCC1 ?
TNAP inh hi DEA: -5; Insulin prom up: 0.2; TNAP act hiacc: 1; p47phox inh: 78*; TNAP inh no acc: -12; Autophagy mod: inactive

How did COc1cc(C2C3=C(CCCC3=O)Nc3[nH]n(-c4ccccc4)c(=O)c32)ccc1OC(C)=O (stereo unspecified) do in these assays?
TNAP inh hi DEA: 0; Insulin prom up: 0.71; TNAP act hiacc: 1; p47phox inh: 5; TNAP inh no acc: -2; Autophagy mod: inactive

What do the screens show for `COc1cc(OC)cc(C(=O)Nc2cccc(C(C)=O)c2)c1`?
TNAP inh hi DEA: -1; Insulin prom up: 3.5*; TNAP act hiacc: 1; p47phox inh: -13; TNAP inh no acc: -7; Autophagy mod: inactive

What do the screens show for `CCc1nnc(NC(=O)CN2CCN(c3ccccc3F)CC2)s1`?
TNAP inh hi DEA: -8; Insulin prom up: -2.7; TNAP act hiacc: 1.1; p47phox inh: 0; TNAP inh no acc: -10; Autophagy mod: inactive

How did C=CCSc1n[nH]c(-c2ccc(OCCC)cc2)n1 do in these assays?
TNAP inh hi DEA: -1; TNAP act hiacc: 1; p47phox inh: -5; TNAP inh no acc: 50*; Autophagy mod: inactive

Results for CC1(C)CC2(CCO1)C(Nc1ccccc1)=NC(=S)N2c1ccccc1 (stereo unspecified) ?
Insulin prom up: -0.46; p47phox inh: -5

What do the screens show for `COc1ccc(-n2nnnc2-c2ccccc2)cc1`?
TNAP inh hi DEA: -5; Insulin prom up: -2.4; TNAP act hiacc: 1.1; p47phox inh: 16; TNAP inh no acc: -25; Autophagy mod: active

Results for CCCCCOC(=O)CSc1nnc(-c2cc(OC)c(OC)c(OC)c2)o1 ?
TNAP inh hi DEA: 0; Insulin prom up: 0.85; TNAP act hiacc: 1; p47phox inh: 31*; TNAP inh no acc: -5; Autophagy mod: inactive

How did CN(C)CCCNC(NC(=O)c1cccs1)C(Cl)(Cl)Cl (stereo unspecified) do in these assays?
TNAP inh hi DEA: 0; Insulin prom up: -0.56; TNAP act hiacc: 1; p47phox inh: 1; TNAP inh no acc: -17; Autophagy mod: inactive

Results for CCOc1ccc(-c2nn(-c3ccccc3)cc2/C=C2\SC(=S)N(C3CCS(=O)(=O)C3)C2=O)cc1 (stereo unspecified) ?
TNAP inh hi DEA: 9; Insulin prom up: -0.99; TNAP act hiacc: 0.9; p47phox inh: -66; TNAP inh no acc: 7; Autophagy mod: inactive

What do the screens show for `COc1ccc(OC)c(Nc2nc3nonc3nc2N2CCCCC2)c1`?
TNAP inh hi DEA: -2; Insulin prom up: 0.65; TNAP act hiacc: 1; p47phox inh: -14; TNAP inh no acc: -11; Autophagy mod: active

High-throughput results as filed in PubChem BioAssay.
